From ChEMBL document CHEMBL2417446, “Atropisomeric 4-phenyl-4H-1,2,4-triazoles as selective glycine transporter 1 inhibitors” (J Med Chem, 2013)
≈ marks a conversion by molar mass, not a printed value. Each block holds one molecule with its values, some of them ahead of it.

How the values were obtained:
[1] = target: T1, Sodium- and chloride-dependent glycine transporter 1 (Rattus norvegicus, UniProt P28572); assay: Displacement of [3H]glycine from GlyT1 in rat C6 glioma cells incubated for 30 mins prior to substrate addition measured after 10 mins by scintillation counting analysis; type: cell-based
T1 sequence (P28572 whole entry): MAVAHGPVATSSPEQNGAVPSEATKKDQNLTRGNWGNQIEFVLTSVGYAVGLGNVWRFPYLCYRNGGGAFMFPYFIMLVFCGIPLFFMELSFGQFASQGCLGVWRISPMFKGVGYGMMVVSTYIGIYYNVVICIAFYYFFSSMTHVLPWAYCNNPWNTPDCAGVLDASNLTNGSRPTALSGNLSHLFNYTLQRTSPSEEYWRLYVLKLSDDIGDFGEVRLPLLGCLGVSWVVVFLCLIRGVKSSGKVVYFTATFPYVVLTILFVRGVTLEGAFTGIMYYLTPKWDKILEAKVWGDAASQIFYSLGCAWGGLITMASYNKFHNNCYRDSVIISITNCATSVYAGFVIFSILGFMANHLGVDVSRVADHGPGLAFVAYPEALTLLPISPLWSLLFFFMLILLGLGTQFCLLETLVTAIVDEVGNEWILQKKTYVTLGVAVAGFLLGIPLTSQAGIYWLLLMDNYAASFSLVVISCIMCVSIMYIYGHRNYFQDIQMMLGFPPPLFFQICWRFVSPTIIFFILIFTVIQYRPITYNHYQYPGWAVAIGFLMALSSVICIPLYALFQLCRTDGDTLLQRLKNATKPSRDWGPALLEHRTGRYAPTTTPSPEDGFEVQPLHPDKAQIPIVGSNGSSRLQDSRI

[2] = Aqueous solubility of the compound at pH 6.8 after 20 hrs by HPLC analysis; type: physicochemical; conditions: buffer; for solubility at 20 h: pH 6.8; for solubility: pH 6.8, 20 h, 20 h
[3] = Ratio of brain to plasma in ddY mouse at 1 mg/kg, iv by LC-MS analysis; type: ADME, organism-based; design: dose 1 mg/kg, route intravenous; conditions: read-out: BPR
MDR1 = assay: (§1) Apparent permeability from apical to basolateral side in pig LLC-PK1 cells expressing MDR1 after 2 hrs by LC-MS/MS analysis; type: ADME, cell-based, Sus scrofa; conditions: LLC-PK1
How it was run: (§2)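 Transport in LLC-PK1 cells and in LLC-GA5-COL150 cells (LLC-PK1 transfected with human MDR1). Papp = amount transported divided by initial donor concentration. Efflux ratio compares the Papp of the two directions (BA/AB).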

[4] = target: T2, Sodium- and chloride-dependent glycine transporter 2 (Rattus norvegicus, UniProt P58295); assay: Displacement of [3H]glycine from GlyT2 in Wistar rat brainstem cells after 10 mins by scintillation counting analysis; type: cell-based
T2 sequence (P58295 whole entry): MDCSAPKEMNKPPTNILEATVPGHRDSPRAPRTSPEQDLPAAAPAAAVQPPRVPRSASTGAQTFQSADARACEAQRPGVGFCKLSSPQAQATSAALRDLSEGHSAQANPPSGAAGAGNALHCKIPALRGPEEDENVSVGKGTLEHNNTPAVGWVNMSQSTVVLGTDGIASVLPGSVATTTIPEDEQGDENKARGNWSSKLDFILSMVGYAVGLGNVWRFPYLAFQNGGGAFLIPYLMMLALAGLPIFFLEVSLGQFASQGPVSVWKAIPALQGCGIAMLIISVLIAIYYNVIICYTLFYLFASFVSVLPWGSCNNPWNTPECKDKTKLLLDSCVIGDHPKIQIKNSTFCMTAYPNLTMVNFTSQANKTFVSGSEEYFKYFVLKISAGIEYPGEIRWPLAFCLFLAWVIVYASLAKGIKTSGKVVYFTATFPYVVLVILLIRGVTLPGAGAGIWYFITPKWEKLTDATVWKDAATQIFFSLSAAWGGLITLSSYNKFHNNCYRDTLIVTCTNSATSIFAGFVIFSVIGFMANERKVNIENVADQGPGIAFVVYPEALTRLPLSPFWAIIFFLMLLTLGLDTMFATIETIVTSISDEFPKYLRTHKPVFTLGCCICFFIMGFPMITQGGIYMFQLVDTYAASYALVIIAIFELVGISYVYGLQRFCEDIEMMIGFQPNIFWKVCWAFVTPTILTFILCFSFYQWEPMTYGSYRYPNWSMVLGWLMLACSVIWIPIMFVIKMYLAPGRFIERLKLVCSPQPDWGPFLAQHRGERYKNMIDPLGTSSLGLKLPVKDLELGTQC

[5] = Lipophilicity, log D of the compound at pH 7.4; type: physicochemical; conditions: buffer
[6] = Intrinsic clearance in ddY mouse liver microsomes by LC-MS/MS analysis; type: ADME, Microsome; conditions: read-out: CLH
How it was run: (§3)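 Liver microsome CLint was run in duplicate.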

[7] = Intrinsic clearance in human liver microsomes after 30 mins by LC-MS/MS analysis; type: ADME, Microsome; conditions: read-out: CLH; how it was run: as §3
[8] = target: T3, Sodium- and chloride-dependent glycine transporter 1 (Rattus norvegicus) (UniProt P28572); conditions: C6 glioma, 10 uM
T3 sequence (whole entry): T1 sequence (P28572 whole entry)

[9] = Oral bioavailability in cynomolgus monkey at 3 mg/kg by LC/MS analysis; type: ADME, organism-based, Macaca fascicularis; conditions: in vivo
How it was run: (§4)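 Single dose given iv at 1 mg/kg or po at 3 mg/kg; each value is the mean of n = 3 measurements.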

[10] = Volume of distribution at steady state in ddY mouse at 1 mg/kg, iv by LC/MS analysis; type: ADME, organism-based; design: dose 1 mg/kg, route intravenous; conditions: in vivo, read-out: Vdss
How it was run: (§5)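 Single intravenous dose as a pharmacokinetic study, with each parameter reported as the mean of n = 3 measurements.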

[11] = Oral bioavailability in ddY mouse at 3 mg/kg by LC/MS analysis; type: ADME, organism-based; conditions: in vivo; how it was run: as §4
[12] = AUC in ddY mouse at 1 mg/kg, iv by LC/MS analysis; type: ADME, organism-based; design: dose 1 mg/kg, route intravenous; conditions: plasma; how it was run: as §4
[13] = Plasma clearance in ddY mouse at 1 mg/kg, iv by LC/MS analysis; type: ADME, organism-based; design: dose 1 mg/kg, route intravenous; how it was run: as §4
[14] = AUC in ddY mouse at 3 mg/kg, po by LC/MS analysis; type: ADME, organism-based; design: dose 3 mg/kg, route oral; conditions: plasma; how it was run: as §4
[15] = Plasma clearance in cynomolgus monkey at 1 mg/kg, iv by LC/MS analysis; type: ADME, organism-based, Macaca fascicularis; design: dose 1 mg/kg, route intravenous; how it was run: as §4
[16] = Half life in cynomolgus monkey at 1 mg/kg, iv by LC/MS analysis; type: ADME, organism-based, Macaca fascicularis; design: dose 1 mg/kg, route intravenous; conditions: in vivo; how it was run: as §4
LLC-PK1 = assay: as §1; type: ADME, cell-based, Sus scrofa; conditions: llc-pk1, 2 h, 2 h; how it was run: as §2
[17] = Cmax in cynomolgus monkey at 3 mg/kg, po by LC/MS analysis; type: ADME, organism-based, Macaca fascicularis; design: dose 3 mg/kg, route oral; conditions: in vivo; how it was run: as §4
[18] = Intrinsic clearance in cynomolgus monkey liver microsomes after 30 mins by LC-MS/MS analysis; type: ADME, Macaca fascicularis, Microsome; conditions: read-out: CLH; how it was run: as §3
[19] = Volume of distribution at steady state in cynomolgus monkey at 1 mg/kg, iv by LC/MS analysis; type: ADME, organism-based, Macaca fascicularis; design: dose 1 mg/kg, route intravenous; conditions: in vivo, read-out: Vdss; how it was run: as §5
[20] = Half life in ddY mouse at 1 mg/kg, iv by LC/MS analysis; type: ADME, organism-based; design: dose 1 mg/kg, route intravenous; conditions: in vivo; how it was run: as §4
[21] = AUC in cynomolgus monkey at 1 mg/kg, iv by LC/MS analysis; type: ADME, organism-based, Macaca fascicularis; design: dose 1 mg/kg, route intravenous; conditions: plasma; how it was run: as §4
[22] = Cmax in ddY mouse at 3 mg/kg, po by LC/MS analysis; type: ADME, organism-based; design: dose 3 mg/kg, route oral; conditions: in vivo; how it was run: as §4
[23] = AUC in cynomolgus monkey at 3 mg/kg, po by LC/MS analysis; type: ADME, organism-based, Macaca fascicularis; design: dose 3 mg/kg, route oral; conditions: plasma; how it was run: as §4

IC50 [1]: 6.6 µM
Structure (SMILES): CCc1nnc(C2CCN(c3ccccc3)CC2)n1-c1ccccc1F

IC50 [1]: 3.7 µM
Structure (SMILES): CCc1nnc(N2CCC(c3ccccc3)CC2)n1-c1ccccc1F

IC50 [1]: 5.1 µM
Structure (SMILES): CCc1nnc(-c2ccc(-c3ccccc3)cc2)n1-c1cccc(C(=O)OC)c1C

IC50 [1]: 7 µM
Structure (SMILES): Cc1nnc(-c2ccc(-c3cccnc3)cc2)n1-c1ccccc1F

solubility at 20 h [2]: 94 µM (≈ 34.4 µg/mL)
Structure (SMILES): CCc1nnc(-c2ccc(-c3ccccc3)nc2)n1-c1cccc(C#N)c1C (atropisomer S)

solubility at 20 h [2]: 31 µM (≈ 10.7 µg/mL)
Structure (SMILES): CCc1nnc(-c2ccc(-c3ccccc3)nc2)n1-c1ccccc1F

Kp [3]: 0.7
Papp A→B at 2 h (MDR1): 29.6 ×10⁻⁶ cm/s
solubility [2]: 98 µM (≈ 35.8 µg/mL)
Structure (SMILES): CCc1nnc(-c2ccc(-c3ccccc3)nc2)n1-c1cccc(C#N)c1C

IC50 [1]: 3.1 µM
Structure (SMILES): CCc1nnc(-c2ccc(-c3ccccc3)cc2)n1-c1cccc(N(C)C)c1C

solubility at 20 h [2]: < 1 µM
Structure (SMILES): CCc1nnc(-c2ccc(-c3ccccc3)cc2)n1-c1ccccc1F

IC50 [1]: 2.4 µM
Structure (SMILES): CCc1nnc(-c2ccc(-c3ccccc3)cc2)n1-c1cccc(COC)c1C

IC50 [1]: 2.6 µM
Structure (SMILES): CCc1nnc(N2CCN(c3ccccc3)CC2)n1-c1ccccc1F

IC50 [1]: 2.2 µM
Structure (SMILES): CCc1nnc(-c2ccc(-c3ccccc3)cc2)n1-c1cccc(Cl)c1C

IC50 [4]: 1.6 µM
IC50 [1]: 0.86 µM
Structure (SMILES): Cc1nnc(-c2ccc(-c3ccccn3)cc2)n1-c1ccccc1F

IC50 [1]: 5.9 µM
Structure (SMILES): Cc1nnc(-c2ccc(-c3ccncc3)cc2)n1-c1ccccc1F

IC50 [1]: 2.8 µM
Structure (SMILES): CCc1nnc(-c2ccc(-c3ccccc3)cc2)n1-c1cccc(CC#N)c1C

IC50 [1]: 3.9 µM
Structure (SMILES): CCc1nnc(-c2ccc(-c3ccccc3)cc2)n1-c1cccc(C(N)=O)c1C

IC50 [1]: 2.2 µM
Structure (SMILES): CCc1nnc(-c2ccc(-c3ccccc3)cc2)n1-c1cccc(Br)c1C

IC50 [1]: 29 µM
Structure (SMILES): CCc1nnc(-c2ccc(-c3ccccc3)cc2)n1-c1cccc(CN(C)C)c1C

logD [5]: 4.1
Papp A→B at 2 h (MDR1): 25.6 ×10⁻⁶ cm/s
CLint scaled [6]: > 1000 mL/min/kg
solubility at 20 h [2]: 5 µM (≈ 1.88 µg/mL)
CLint scaled [7]: 374 mL/min/kg
Structure (SMILES): CCc1nnc(-c2ccc(-c3ccccc3)cc2)n1-c1cccc2cnccc12

IC50 [1]: > 10 µM
inhibition [8]: 38%
Structure (SMILES): CCc1nnc(-c2ccc(-c3ccccc3)cc2)n1-c1cccc(C(F)(F)F)c1C

logD [5]: 4.1
Papp A→B at 2 h (MDR1): 27.5 ×10⁻⁶ cm/s
CLint scaled [6]: > 1000 mL/min/kg
solubility at 20 h [2]: < 1 µM
CLint scaled [7]: 126 mL/min/kg
Structure (SMILES): CCc1nnc(-c2ccc(-c3ccccc3)cc2)n1-c1cccc(C#N)c1C

logD [5]: 3
bioavailability [9]: 23%
Vd [10]: 1 L/kg
bioavailability [11]: 32%
AUC [12]: 248 ng·h/mL
clearance [13]: 67 mL/min/kg
AUC [14]: 235 ng·h/mL
clearance [15]: 21 mL/min/kg
half-life [16]: 2.4 h
Papp (LLC-PK1): 35.4 ×10⁻⁶ cm/s
Cmax [17]: 141 ng/mL
CLint scaled [18]: 162 mL/min/kg
Vd [19]: 3.4 L/kg
half-life [20]: 0.22 h
AUC [21]: 875 ng·h/mL
CLint scaled [6]: 787 mL/min/kg
Cmax [22]: 319 ng/mL
AUC [23]: 522 ng·h/mL
solubility [2]: 95 µM (≈ 34.7 µg/mL)
CLint scaled [7]: 55 mL/min/kg
Structure (SMILES): CCc1nnc(-c2ccc(-c3ccccc3)nc2)n1-c1cccc(C#N)c1C (atropisomer R)
